Bioassay records from PubChem.
NR2F2 inh: inhibitors of human COUP-TFII (NR2F2); P24468; AID 686940; HEK293T NGFI-A luciferase reporter, luminescence; inhibition, % at 8.6 µM; hit rate 0.7% among 370,000;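 active means inhibition above a per-plate cutoff, mean inhibition of test wells between control levels plus 3 SD, cut at about 38% in these data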;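 further: cells cotransfected with COUP-TFII expression vector driving the NGFI-A reporter; 0% = median of COUP-TF2 test wells and 100% = reporter-only cells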
Target sequence (P24468 whole entry, looked up): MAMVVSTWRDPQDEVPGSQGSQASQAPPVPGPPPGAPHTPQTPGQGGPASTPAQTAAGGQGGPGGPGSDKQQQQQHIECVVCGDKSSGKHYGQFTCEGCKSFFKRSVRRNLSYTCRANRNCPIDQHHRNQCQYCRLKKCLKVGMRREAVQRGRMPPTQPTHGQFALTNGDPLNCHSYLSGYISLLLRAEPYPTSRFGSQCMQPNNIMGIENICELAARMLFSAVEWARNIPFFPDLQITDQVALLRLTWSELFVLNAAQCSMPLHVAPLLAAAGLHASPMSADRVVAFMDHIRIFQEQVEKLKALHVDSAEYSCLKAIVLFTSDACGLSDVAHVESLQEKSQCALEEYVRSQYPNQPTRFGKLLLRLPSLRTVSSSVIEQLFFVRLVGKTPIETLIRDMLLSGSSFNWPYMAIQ
SMARCA2 activ: SMARCA2 function activation, primary screen; MG213 cells, MMTV-luciferase reporter, dexamethasone, overnight; activation, % at 9.1 µM; hit rate 1% among 370,000; AID 652017; in the data active means activation above about 7.8%;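 further: 0% = vehicle wells and 100% = reference activator wells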
NR2E3 ag-1: agonists of human nuclear receptor NR2E3 | Q9Y5X4 | hit rate 0.12% among 320,000 | GST-NR2E3/biotin-RetCOR TR-FRET, 1536-well | AID 2300 | inhibition of corepressor binding, % at 4.78 µM;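 active means percent inhibition above the cutoff of mean plus 3 SD of all tested compounds, set per screening campaign, cut at about 20% in these data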;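 further: 0% = DMSO wells and 100% = biotin wells as full block of FRET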
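Material: NR2E3–RetCOR corepressor complex / Amount: 1.35 nM GST-NR2E3 / Medium: Tris pH 7.5 / Compound: single nominal compound dose of 4.8 µM / Incubation: 5 h at 4 °C / Technique: TR-FRET, Eu(K)-anti-GST donor, streptavidin-D2 acceptor, ex 340, em 617/671 nm / Read-out basis: percent loss of FRET ratio relative to control wells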
GalR3 antag: blocks the human galanin receptor 3; O60755; HEK293 GalR3-CNG cAMP membrane potential fluorescence; galR3 body fused to GalR1 C-terminus; inhibition, % at 3 µM; hit rate 0.44% among 360,000;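 active means inhibition above the screen-wide average plus 3 SD, cut at about 13% in these data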;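 further: forskolin and galanin both at EC90 stimulate the cells; cAMP rise reported by CNG channel membrane potential dye signal; 0% = forskolin plus galanin with DMSO and 100% = forskolin alone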
NR2E3 ag-2: agonists of human NR2E3 nuclear receptor; Q9Y5X4; CHO-S Gal4-NCOR/VP16-NR2E3 two-hybrid, luciferase; inhibition of corepressor binding, % at 3.98 µM; hit rate 0.35% among 360,000; AID 602229;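 active means inhibition above the mean of all tested compounds plus 3 SD, cut at about 70% in these data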;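 further: 0% = DMSO with NR2E3 transfected cells and 100% = cells lacking NR2E3 construct; higher means lower luciferase signal from less NR2E3 corepressor binding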
SMARCA2 act conf: confirmation of SMARCA2 (BRM) function activators. shares compounds with SMARCA2 activ. MG213 cells, MMTV-luciferase with dexamethasone, luminescence, overnight; MG213 cells expressing E1A, Rb sequestered; DMSO wells 0%, reference activator 100%. activation, % at 9.1 µM. hit rate 30% among 3,500;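 active means activation above its plate's cutoff, the mean activation of tested wells plus 3 SD, cut at about 7.9% in these data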
GAL4-VP16 Luc: activates GAL4-VP16 luciferase, flagging SMARCA2 activator hits; activation, % at 9.1 µM; shares compounds with SMARCA2 activ; AID 686939; HEK293 GAL4-VP16 pG5luc reporter, luciferase luminescence; scaled: DMSO wells 0%, SAHA wells 100%; hit rate 41% among 3,500;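 active means activation above the solvent-only control well mean plus 3 SD, averaged across control plates, cut at about 5.2% in these data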
* marks the source's active call; other numbers are inactive results; . = no result given. A selection: hits, their analogues and other compounds. The true share with any hit is near 2.2%.

SMILES	NR2F2 inh	SMARCA2 activ	NR2E3 ag-1	GalR3 antag	NR2E3 ag-2	SMARCA2 act conf	GAL4-VP16 Luc
CCOc1ccc(/C(O)=C2/C(=O)C(=O)N(CCOCCO)C2c2ccccn2)cc1 (stereo not drawn)	-13	8.6*	4	-5	-18	-1	1
CSc1ncc(OCc2ccccc2)c(=O)[nH]1	14	10*	-2	0	-12	0	0
O=C(CSc1nnnn1C1CCCC1)c1ccc2c(c1)OCCO2	-28	8.3*	4	2	-133	4	5.4*
CCCCNC(=O)C1(C)CCN1C(=O)c1ccc2c(c1)C(C)(C)CCC2(C)C (stereo not drawn)	20	-4	.	-6	2	.	.
COc1ccc(CN(C)C(=O)CCc2ccc(S(=O)(=O)N3CCCCCC3)cc2)c(OC)c1	5	-1	3	-3	19	.	.
Cc1ccc(N=Nc2[nH]c3ccccc3c2O)cc1	0	9.1*	1	-3	-107	14*	5
CC1CCC(NC(=O)C(C)N2C(=O)C3CCCCC3C2=O)CC1 (stereo not drawn)	-10	9.3*	0	-5	-12	2	2
CC(C)C(=O)Nc1cccc(NC(=O)c2cc3ccccc3o2)c1	-47	9.4*	-1	-4	-68	7	10*
CCN(CC)CCNc1ccc(CO)c2oc3cc(Cl)ccc3c(=O)c12	-2	18*	.	-8	-13	29*	1
C=CCCC1(CCC)C(=O)/C(=C(\O)c2ccccc2)C(=O)C(CCC)=C1OC (stereo not drawn)	3	-1	.	.	.	.	.
Cc1cc2nc(-c3cccnc3SCC(=O)NC(C)C)[nH]c2cc1C	-39	11*	3	-5	-79	8.4*	8.9*
COc1ccc2nc3cc(Cl)ccc3c(Nc3ccc(O)c(CN4CCN(C)CC4)c3)c2c1	-33	20*	.	-3	-28	91*	2
Cn1c2ccc(F)cc2c2nnc(SCCN3CCOCC3)nc21	-6	13*	.	-11	-13	3	2
Clc1ccc(CNC2CCN(Cc3ccccc3)CC2)cc1	5	-3	0	-10	-4	.	.
O=C1CCC[C@H]2C[C@H](NCc3ccc(Cl)c(C(F)(F)F)c3)CC[C@]23CCCN13	-9	.	.	.	.	.	.
Oc1c(Cl)cc(Cl)cc1Sc1cc(Cl)cc(Cl)c1O	.	.	3	.	.	.	.
O=C1N[C@@H](Cc2ccccc2)COC(=O)[C@H](Cc2ccc(F)cc2)C/C=C\C[C@H]1CC(=O)N(CCO)Cc1ccccc1	22	-3	.	-5	-23	.	.
CCOC(=O)c1sc2nc(CC(=O)OC)nc(NCc3ccco3)c2c1C	5	0	.	-6	-7	.	.
O=C(OCC1CC(c2ccccc2Cl)=NO1)c1ccc(Br)cc1 (stereo not drawn)	-3	11*	2	-11	-4	4	1
O=C(CNS(=O)(=O)c1ccccc1)OCC(=O)c1ccc(OC(=O)c2ccccc2)cc1	-11	8.7*	-1	-7	-11	18*	2
CN(C)C(CNC(=O)c1ccc([N+](=O)[O-])cc1Cl)c1ccco1 (stereo not drawn)	22	1	0	-2	-13	.	.
NC(=O)CSc1ncnc2c1oc1ccccc12	-10	-1	-1	0	-6	.	.
O=c1c2ccccc2n(Cc2ccccc2)n1[C@@H](Cc1ccccc1)Cn1cc(-c2ccc(-c3ccccc3)cc2)nn1	9	-4	.	.	.	.	.
Cc1sc2ncnc(N3CCCCC3)c2c1C	-13	-1	1	-7	-12	.	.
CC(/C=N/NC(=O)c1ccccn1)=C\c1ccco1	-65	8.7*	.	-5	-36	12*	14*
COc1cccc(C(=O)Nc2nnc(-c3cccs3)s2)c1	-28	8.3*	-1	-5	-64	12*	14*
COc1ccc2oc(=O)c(-c3nnc(NCc4ccco4)s3)cc2c1	-25	15*	3	-4	-39	15*	6.5*
COc1ccccc1N1CCN(C(=O)C2CCN(S(=O)(=O)c3ccc(F)cc3)CC2)CC1	5	8.8*	0	-4	-1	1	0
